Organism: Rattus norvegicus
Assay: Maximum rate for the hydrolysis of hippuryl-glycyl-glycine by rat serum ACE
Type: ADME
Details: not given
Method in brief: (§1)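 For rat serum ACE kinetics, the dependence of hippurylglycylglycine hydrolysis rate on substrate concentration was measured at increasing inhibitor concentrations. Apparent Km and Vmax were derived for each inhibitor level.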

Row | Vmax [uM min-1 ml-1] | SMILES
1 | 1.31 | CN(CC(=O)NO)C(=O)C1CCCCC1C(=O)O (stereo in doubt; 21a)

Organism: Rattus norvegicus
Assay: Maximum rate for the hydrolysis of hippuryl-glycyl-glycine by rat serum ACE at the concentration of 12 nM
Type: ADME
Details: 0.012 µM
Method in brief: as §1

Row | Vmax [uM min-1 ml-1] | SMILES
2 | 1.36 | CN(CC(=O)NO)C(=O)C1CCCCC1C(=O)O (stereo in doubt; 21a)

Organism: Rattus norvegicus
Assay: Maximum rate for the hydrolysis of hippuryl-glycyl-glycine by rat serum ACE at the concentration of 3 nM
Type: ADME
Details: 0.003 µM
Method in brief: as §1

Row | Vmax [uM min-1 ml-1] | SMILES
3 | 1.25 | CN(CC(=O)NO)C(=O)C1CCCCC1C(=O)O (stereo in doubt; 21a)

Organism: Rattus norvegicus
Assay: Maximum rate for the hydrolysis of hippuryl-glycyl-glycine by rat serum ACE at the concentration of 6 nM (mean +/- SEM)
Type: ADME
Details: 0.006 µM
Method in brief: as §1

Row | Vmax [uM min-1 ml-1] | SMILES
4 | 1.16 | CN(CC(=O)NO)C(=O)C1CCCCC1C(=O)O (stereo in doubt; 21a)

Molecular target: T1, Angiotensin-converting enzyme (Rattus norvegicus, UniProt P47820)
T1 sequence (P47820 whole entry): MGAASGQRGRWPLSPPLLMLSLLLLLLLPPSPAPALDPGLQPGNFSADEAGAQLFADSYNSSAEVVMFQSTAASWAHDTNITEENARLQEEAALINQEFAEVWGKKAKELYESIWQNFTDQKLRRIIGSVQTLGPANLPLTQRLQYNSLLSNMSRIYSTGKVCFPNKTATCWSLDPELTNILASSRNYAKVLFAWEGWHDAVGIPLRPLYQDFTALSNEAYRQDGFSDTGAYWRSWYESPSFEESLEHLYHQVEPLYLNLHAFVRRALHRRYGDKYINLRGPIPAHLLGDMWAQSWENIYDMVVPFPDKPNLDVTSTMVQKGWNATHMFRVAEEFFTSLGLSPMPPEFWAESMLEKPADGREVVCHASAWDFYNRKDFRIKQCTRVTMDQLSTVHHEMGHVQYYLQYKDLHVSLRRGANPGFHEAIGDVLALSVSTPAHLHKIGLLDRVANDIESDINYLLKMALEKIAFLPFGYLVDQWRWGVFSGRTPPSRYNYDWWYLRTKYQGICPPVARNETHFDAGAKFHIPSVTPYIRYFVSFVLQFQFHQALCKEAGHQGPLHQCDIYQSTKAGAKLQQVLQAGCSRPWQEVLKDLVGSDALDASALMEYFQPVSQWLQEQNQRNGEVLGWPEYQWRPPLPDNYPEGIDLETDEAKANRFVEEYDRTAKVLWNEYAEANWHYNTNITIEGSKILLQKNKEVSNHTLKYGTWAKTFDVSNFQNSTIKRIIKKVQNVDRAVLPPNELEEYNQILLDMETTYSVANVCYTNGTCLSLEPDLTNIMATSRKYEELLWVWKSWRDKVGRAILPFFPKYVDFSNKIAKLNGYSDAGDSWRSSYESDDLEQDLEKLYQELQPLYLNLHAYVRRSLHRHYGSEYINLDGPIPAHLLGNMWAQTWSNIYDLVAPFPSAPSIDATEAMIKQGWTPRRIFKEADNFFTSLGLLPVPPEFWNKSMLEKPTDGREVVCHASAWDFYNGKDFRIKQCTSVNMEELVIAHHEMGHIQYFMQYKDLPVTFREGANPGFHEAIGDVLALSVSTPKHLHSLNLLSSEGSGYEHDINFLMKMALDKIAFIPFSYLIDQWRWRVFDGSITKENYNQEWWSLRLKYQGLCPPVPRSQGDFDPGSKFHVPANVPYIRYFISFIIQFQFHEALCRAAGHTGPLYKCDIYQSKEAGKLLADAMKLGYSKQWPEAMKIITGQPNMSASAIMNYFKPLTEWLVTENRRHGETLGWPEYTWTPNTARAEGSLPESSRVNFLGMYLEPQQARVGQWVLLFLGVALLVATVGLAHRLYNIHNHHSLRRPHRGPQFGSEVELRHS
Assay: In vitro inhibitory activity against rat serum angiotensin I converting enzyme using hippuryl-glycyl-glycine as substrate
Type: cell-free
Details: not given

Row | IC50 [nM] | SMILES
5 | > 150000 | O=C(CNC(=O)C1CCCCC1C(=O)O)NOCc1ccccc1 (cis isomer)
6 | 1400 | O=C(O)C1CCCCC1C(=O)CCS (stereo not drawn)
7 | 2900 | CCN(CC(=O)NO)C(=O)C1CCCCC1C(=O)O (stereo in doubt; 16c)
8 | 7 | CN(CC(=O)NO)C(=O)C1CCCCC1C(=O)O (stereo in doubt; 21a)
9 | 10000 | O=C(O)C1CCCCC1C(=O)NCCS (stereo in doubt; 8b)
10 | 45 | CN(CC(=O)NO)C(=O)C1CCCCC1C(=O)O (trans isomer)
11 | > 150000 | CN(CC(=O)NOCc1ccccc1)C(=O)C1CCCCC1C(=O)O (stereo in doubt; 9e)
12 | 28 | CCN(CC(=O)NO)C(=O)C1CCCCC1C(=O)O (stereo in doubt; 21c)
13 | 24 | CN(CC(=O)NO)C(=O)C1CCCCC1C(=O)O (stereo in doubt; 16b)
14 | > 150000 | CN(CC(=O)NOCc1ccccc1)C(=O)C1CCCCC1C(=O)O (cis isomer)
15 | > 150000 | CCCN(CC(=O)O)C(=O)C1CCCCC1C(=O)O (stereo not drawn)
16 | 75000 | CCN(CC(=O)O)C(=O)C1CCCCC1C(=O)O (stereo in doubt; 7d)
17 | 23500 | CN(CC(=O)NO)C(=O)C1CCCCC1C(=O)O (stereo in doubt; 16a)
18 | 12 | CN(CC(=O)NO)C(=O)C1CCCCC1C(=O)O (cis isomer)
19 | > 150000 | CN(CC(=O)O)C(=O)C1CCCCC1C(=O)O (cis isomer)
20 | 57 | CCN(CC(=O)NO)C(=O)C1CCCCC1C(=O)O (cis isomer)
21 | 1400 | CN(CC(=O)NO)C(=O)C1CCCC1C(=O)O (stereo not drawn)
22 | 600 | CC(CC(=O)NO)C(=O)N1CCC[C@H]1C(=O)O (stereo partly drawn)
23 | > 150000 | CCN(CC(=O)O)C(=O)C1CCCC1C(=O)O (cis isomer)

From ChEMBL document CHEMBL1126616, “1,2-Cyclomethylenecarboxylic monoamide hydroxamic derivatives. A novel class of non-amino acid angiotensin converting enzyme inhibitors” (J Med Chem, 1993)
